According to ChEMBL document CHEMBL3861950, “Design, synthesis and evaluation of novel 19F magnetic resonance sensitive protein tyrosine phosphatase inhibitors” (Medchemcomm, 2016):

Tests used:
[1] = target: T1, Receptor-type tyrosine-protein phosphatase C (Homo sapiens, UniProt P08575); test: Inhibition of recombinant CD45 (unknown origin) using pNPP as substrate by spectrophotometric method
T1 sequence (P08575 whole entry): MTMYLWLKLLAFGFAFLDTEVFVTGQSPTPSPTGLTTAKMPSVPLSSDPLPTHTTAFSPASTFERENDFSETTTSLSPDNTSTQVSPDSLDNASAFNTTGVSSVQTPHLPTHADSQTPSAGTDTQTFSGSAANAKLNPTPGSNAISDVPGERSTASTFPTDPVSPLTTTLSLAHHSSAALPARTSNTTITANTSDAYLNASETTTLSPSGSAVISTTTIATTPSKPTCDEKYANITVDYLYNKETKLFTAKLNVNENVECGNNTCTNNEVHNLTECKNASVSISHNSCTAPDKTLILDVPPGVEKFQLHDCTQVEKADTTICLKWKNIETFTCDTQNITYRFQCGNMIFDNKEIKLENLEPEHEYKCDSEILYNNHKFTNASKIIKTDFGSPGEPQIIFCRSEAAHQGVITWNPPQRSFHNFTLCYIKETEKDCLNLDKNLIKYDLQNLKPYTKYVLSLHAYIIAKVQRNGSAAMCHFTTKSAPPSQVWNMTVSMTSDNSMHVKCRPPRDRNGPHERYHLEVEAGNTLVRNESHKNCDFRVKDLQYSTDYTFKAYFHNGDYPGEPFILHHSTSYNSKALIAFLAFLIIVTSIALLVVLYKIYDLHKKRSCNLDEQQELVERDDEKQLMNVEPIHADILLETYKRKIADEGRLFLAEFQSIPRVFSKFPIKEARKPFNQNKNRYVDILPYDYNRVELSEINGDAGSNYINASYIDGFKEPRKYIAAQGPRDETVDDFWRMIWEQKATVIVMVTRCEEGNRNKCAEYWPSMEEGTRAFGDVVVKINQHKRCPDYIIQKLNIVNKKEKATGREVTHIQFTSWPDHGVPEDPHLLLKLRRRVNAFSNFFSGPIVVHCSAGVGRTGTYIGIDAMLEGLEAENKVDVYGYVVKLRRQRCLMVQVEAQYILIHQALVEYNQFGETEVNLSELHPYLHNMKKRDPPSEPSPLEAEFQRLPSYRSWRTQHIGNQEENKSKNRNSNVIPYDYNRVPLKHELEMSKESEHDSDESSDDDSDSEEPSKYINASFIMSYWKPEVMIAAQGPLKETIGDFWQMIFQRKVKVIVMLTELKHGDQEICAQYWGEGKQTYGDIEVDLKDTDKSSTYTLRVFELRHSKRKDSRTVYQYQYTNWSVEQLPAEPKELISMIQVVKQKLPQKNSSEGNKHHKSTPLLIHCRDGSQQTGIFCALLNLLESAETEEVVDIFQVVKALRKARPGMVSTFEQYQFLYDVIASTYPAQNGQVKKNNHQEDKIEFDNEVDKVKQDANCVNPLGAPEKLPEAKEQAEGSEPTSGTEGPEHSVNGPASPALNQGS
Summary of the method: (§1)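 Recombinant PTP prepared in-house, assayed with pNPP substrate in 50 mM 3,3-dimethylglutarate buffer pH 7.0 containing 1 mM EDTA and 150 mM NaCl at 25 °C, in 96-well format. p-Nitrophenol product was quantified by absorbance at 405 nm. Non-enzymatic pNPP hydrolysis was corrected using a no-enzyme control.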

[2] = target: Tyrosine-protein phosphatase non-receptor type 13 (Homo sapiens, UniProt Q12923); test: Inhibition of recombinant FAP1 (unknown origin) using pNPP as substrate by spectrophotometric method; summary of the method: as §1
[3] = target: T2, Tyrosine-protein phosphatase non-receptor type 22 (Homo sapiens, UniProt Q9Y2R2); test: Inhibition of recombinant LYP (unknown origin) using pNPP as substrate by spectrophotometric method; summary of the method: as §1
T2 sequence (Q9Y2R2 whole entry): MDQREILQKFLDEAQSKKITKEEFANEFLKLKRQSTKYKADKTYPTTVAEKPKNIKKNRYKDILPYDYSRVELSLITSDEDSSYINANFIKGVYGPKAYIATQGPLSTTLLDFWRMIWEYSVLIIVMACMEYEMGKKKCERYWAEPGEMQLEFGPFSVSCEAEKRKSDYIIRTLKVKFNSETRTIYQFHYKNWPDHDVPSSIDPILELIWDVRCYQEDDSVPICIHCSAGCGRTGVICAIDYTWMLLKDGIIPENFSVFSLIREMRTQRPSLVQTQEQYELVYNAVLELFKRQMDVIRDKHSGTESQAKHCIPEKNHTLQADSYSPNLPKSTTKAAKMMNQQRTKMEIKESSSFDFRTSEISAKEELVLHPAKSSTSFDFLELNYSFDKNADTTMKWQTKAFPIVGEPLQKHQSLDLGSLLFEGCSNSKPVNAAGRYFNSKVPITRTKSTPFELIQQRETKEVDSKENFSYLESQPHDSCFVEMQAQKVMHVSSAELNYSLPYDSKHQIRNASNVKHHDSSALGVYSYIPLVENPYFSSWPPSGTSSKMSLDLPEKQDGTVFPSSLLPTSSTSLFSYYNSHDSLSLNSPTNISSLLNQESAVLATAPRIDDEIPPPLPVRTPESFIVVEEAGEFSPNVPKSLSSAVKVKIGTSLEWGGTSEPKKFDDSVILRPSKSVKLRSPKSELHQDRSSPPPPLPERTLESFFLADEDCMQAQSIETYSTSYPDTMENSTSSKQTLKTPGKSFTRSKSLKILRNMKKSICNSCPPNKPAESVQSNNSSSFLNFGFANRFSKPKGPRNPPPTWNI

[4] = Inhibition of recombinant Mycobacterium tuberculosis PTPB using pNPP as substrate by spectrophotometric method
Summary of the method: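 Recombinant enzyme made in-house. Substrate pNPP in 50 mM 3,3-dimethylglutarate buffer, pH 7.0, with 1 mM EDTA and 150 mM NaCl, at 25 °C, screened in 96-well format. p-Nitrophenol product read at 405 nm. Non-enzymatic pNPP hydrolysis was corrected using a control without enzyme.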

[5] = target: T3, Tyrosine-protein phosphatase non-receptor type 1 (Homo sapiens, UniProt P18031); test: Inhibition of recombinant PTP1B (unknown origin) using pNPP as substrate by spectrophotometric method; summary of the method: as §1
T3 sequence (P18031 whole entry): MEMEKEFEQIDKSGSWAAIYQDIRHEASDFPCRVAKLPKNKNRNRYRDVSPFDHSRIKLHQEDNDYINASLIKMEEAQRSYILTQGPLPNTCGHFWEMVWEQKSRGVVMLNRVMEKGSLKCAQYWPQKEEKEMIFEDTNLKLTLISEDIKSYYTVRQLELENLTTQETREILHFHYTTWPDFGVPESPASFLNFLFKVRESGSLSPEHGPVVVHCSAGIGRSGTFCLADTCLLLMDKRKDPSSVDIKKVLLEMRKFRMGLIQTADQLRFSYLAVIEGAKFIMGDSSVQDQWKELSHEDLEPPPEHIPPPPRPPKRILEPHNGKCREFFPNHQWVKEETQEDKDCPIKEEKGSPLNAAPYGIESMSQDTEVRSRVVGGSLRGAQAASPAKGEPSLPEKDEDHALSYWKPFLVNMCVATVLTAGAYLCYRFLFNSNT

[6] = target: T4, Tyrosine-protein phosphatase non-receptor type 11 (Homo sapiens, UniProt Q06124); test: Inhibition of recombinant SHP2 (unknown origin) using pNPP as substrate by spectrophotometric method; summary of the method: as §1
T4 sequence (Q06124 whole entry): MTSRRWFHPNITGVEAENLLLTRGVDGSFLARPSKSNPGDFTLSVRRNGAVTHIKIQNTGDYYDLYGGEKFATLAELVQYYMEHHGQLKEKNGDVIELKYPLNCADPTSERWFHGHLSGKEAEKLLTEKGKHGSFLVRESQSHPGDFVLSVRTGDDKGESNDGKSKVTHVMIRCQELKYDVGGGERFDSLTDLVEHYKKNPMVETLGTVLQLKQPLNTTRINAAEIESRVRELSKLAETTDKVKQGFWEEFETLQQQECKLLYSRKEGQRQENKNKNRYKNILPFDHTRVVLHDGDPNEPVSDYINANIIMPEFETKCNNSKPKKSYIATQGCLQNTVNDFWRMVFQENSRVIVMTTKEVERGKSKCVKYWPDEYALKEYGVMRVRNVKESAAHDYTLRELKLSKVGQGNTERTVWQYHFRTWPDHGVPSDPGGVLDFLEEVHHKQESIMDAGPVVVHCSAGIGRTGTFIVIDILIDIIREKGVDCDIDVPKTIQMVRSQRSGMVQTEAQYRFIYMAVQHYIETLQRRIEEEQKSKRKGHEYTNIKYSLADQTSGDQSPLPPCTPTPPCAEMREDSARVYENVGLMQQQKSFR

Tyrosine-protein phosphatase non-receptor type 13, sequence (Q12923 whole entry): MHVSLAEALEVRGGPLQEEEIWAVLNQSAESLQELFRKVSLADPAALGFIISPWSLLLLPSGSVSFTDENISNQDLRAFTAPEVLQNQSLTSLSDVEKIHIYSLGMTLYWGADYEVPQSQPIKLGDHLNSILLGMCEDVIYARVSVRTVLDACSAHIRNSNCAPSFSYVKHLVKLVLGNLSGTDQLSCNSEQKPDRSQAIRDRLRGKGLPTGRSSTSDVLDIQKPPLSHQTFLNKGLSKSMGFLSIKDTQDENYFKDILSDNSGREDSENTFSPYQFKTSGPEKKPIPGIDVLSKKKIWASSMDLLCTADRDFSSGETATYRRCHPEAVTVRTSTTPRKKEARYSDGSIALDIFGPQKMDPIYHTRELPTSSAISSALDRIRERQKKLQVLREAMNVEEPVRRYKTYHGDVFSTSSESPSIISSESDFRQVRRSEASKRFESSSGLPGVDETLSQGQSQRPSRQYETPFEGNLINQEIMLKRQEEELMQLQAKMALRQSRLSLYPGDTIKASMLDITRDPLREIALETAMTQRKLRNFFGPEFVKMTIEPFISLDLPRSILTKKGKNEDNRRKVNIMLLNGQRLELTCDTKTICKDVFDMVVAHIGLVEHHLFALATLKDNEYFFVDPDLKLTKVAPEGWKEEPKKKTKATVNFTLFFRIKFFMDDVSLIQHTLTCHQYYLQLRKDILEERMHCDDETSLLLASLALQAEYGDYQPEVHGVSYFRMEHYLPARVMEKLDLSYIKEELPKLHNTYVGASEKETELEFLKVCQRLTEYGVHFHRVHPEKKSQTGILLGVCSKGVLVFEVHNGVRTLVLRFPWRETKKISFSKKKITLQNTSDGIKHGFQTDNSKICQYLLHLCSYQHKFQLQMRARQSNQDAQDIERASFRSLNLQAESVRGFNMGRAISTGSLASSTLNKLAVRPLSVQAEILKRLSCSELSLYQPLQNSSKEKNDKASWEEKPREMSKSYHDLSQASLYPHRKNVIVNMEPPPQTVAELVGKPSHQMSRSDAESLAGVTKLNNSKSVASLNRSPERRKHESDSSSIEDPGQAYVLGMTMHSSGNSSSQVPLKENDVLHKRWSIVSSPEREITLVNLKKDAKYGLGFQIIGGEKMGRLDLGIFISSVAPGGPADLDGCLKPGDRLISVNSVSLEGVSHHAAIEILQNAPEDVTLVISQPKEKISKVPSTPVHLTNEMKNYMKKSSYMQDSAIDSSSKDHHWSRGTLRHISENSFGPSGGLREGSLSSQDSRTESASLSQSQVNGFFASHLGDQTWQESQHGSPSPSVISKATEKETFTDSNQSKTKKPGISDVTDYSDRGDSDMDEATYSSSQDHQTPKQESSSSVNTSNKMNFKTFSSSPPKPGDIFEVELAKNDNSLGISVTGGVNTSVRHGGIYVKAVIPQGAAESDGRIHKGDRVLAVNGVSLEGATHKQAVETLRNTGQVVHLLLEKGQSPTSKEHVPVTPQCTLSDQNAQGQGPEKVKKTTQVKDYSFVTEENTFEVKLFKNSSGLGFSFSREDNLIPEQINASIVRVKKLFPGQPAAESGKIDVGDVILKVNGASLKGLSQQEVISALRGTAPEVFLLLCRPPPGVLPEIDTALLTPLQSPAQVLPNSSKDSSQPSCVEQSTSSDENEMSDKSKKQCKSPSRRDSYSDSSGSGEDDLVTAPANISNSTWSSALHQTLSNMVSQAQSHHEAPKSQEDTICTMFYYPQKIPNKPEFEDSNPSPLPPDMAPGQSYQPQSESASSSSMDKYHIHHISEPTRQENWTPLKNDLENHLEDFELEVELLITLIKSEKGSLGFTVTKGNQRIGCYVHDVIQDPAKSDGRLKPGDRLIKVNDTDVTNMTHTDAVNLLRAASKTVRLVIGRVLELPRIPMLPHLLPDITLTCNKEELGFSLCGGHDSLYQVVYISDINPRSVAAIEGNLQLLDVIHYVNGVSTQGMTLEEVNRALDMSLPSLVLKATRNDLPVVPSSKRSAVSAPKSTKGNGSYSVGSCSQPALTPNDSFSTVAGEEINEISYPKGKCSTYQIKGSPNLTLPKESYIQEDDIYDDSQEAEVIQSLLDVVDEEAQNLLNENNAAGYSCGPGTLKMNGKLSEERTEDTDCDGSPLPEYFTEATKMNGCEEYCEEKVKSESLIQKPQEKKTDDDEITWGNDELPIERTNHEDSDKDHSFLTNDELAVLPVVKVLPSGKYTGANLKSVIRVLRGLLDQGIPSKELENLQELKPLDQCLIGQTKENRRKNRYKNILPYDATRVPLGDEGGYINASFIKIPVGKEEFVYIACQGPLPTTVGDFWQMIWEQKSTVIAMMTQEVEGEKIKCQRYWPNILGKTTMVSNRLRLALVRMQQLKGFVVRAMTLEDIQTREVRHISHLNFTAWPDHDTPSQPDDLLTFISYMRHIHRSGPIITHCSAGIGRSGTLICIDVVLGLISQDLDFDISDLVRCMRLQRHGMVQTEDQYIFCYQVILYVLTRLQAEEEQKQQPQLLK

O=C(COc1ccc2cc(C(O)(C(F)(F)F)C(F)(F)F)c(O)cc2c1)NC1c2ccccc2-c2ccccc21 showed an IC50 [1] of 6.6 µM, an IC50 [2] of 5.6 µM and an IC50 [3] of 7.5 µM. It also gave an IC50 [4] of 9.4 µM, an IC50 [5] of 13.8 µM and an IC50 [6] of 6.9 µM.

For O=C(COc1ccc2cc(C(O)(C(F)(F)F)C(F)(F)F)c(O)cc2c1)NC1CC1, the IC50 [1] was > 20 µM, the IC50 [2] was > 20 µM and the IC50 [3] was > 20 µM. For the same compound, the IC50 [4] was > 20 µM, the IC50 [5] was > 20 µM and the IC50 [6] was > 20 µM.

For OC(c1ccccc1)(C(F)(F)F)C(F)(F)F, the IC50 [1] was > 500 µM, the IC50 [2] was > 500 µM and the IC50 [3] was > 500 µM. For the same compound, the IC50 [4] was > 500 µM, the IC50 [5] was > 500 µM and the IC50 [6] was > 500 µM.

O=C(COc1ccc2cc(C(O)(C(F)(F)F)C(F)(F)F)c(O)cc2c1)N(c1ccccc1)c1ccccc1 showed an IC50 [1] of 14.9 µM, an IC50 [2] of 12.4 µM and an IC50 [3] of 20.6 µM. For the same compound, the IC50 [4] was > 20 µM, the IC50 [5] was > 20 µM and the IC50 [6] was 19.5 µM.

With O=C(COc1ccc2cc(C(O)(C(F)(F)F)C(F)(F)F)c(O)cc2c1)NCc1ccc(F)cc1 the IC50 [1] was > 20 µM, the IC50 [2] was > 20 µM and the IC50 [3] was > 20 µM. For the same compound, the IC50 [4] was > 20 µM, the IC50 [5] was > 20 µM and the IC50 [6] was > 20 µM.

With Oc1ccc(-c2ccccc2)cc1C(O)(C(F)(F)F)C(F)(F)F the IC50 [1] was > 500 µM, the IC50 [2] was > 500 µM and the IC50 [3] was > 500 µM. The IC50 [4] was 351 µM, the IC50 [5] was > 500 µM and the IC50 [6] was 392 µM.

With O=C(COc1ccc2cc(C(O)(C(F)(F)F)C(F)(F)F)c(O)cc2c1)NCc1ccccc1 the IC50 [1] was > 20 µM, the IC50 [2] was > 20 µM and the IC50 [3] was > 20 µM. The IC50 [4] was > 20 µM, the IC50 [5] was > 20 µM and the IC50 [6] was > 20 µM.

For Oc1c(-c2ccccc2)cccc1C(O)(C(F)(F)F)C(F)(F)F, the IC50 [1] was 157 µM, the IC50 [2] was 449 µM and the IC50 [3] was 268 µM. The IC50 [4] was 148 µM, the IC50 [5] was 422 µM and the IC50 [6] was 136 µM.

In the case of CCCNC(=O)COc1ccc2cc(C(O)(C(F)(F)F)C(F)(F)F)c(O)cc2c1, the IC50 [1] is reported as > 20 µM, the IC50 [2] is reported as > 20 µM and the IC50 [3] is reported as > 20 µM. For the same compound, the IC50 [4] was > 20 µM, the IC50 [5] was > 20 µM and the IC50 [6] was > 20 µM.
